Measured values published in ChEMBL document CHEMBL2429851, “New synthesis and tritium labeling of a selective ligand for studying high-affinity γ-hydroxybutyrate (GHB) binding sites” (J Med Chem, 2013).
Activity calls are given as the source filed them. The calls are words filed in the database; no cut-off is given here.

How the values were obtained:
Rattus norvegicus [1] = species: Rattus norvegicus; settings: Sprague-Dawley, Cerebral cortex, at 1 mM
MDCK [2] = assay: Apparent permeability from apical to basolateral side in MDCK cells expressing MDR1; assay type: ADME, cell-based, Canis lupus familiaris; settings: dog
[3] = Ratio of drug level in brain to plasma in C57 mouse at 10 mg/kg, po after 30 mins by LC-MS/MS analysis; assay type: ADME, organism-based; set-up: dose 10 mg/kg, route oral; settings: read-out: BPR
Procedure, shortened: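 Mice dosed orally at 10 mg/kg, a single acute dose. Brain and plasma sampled 30 minutes after dosing, and the brain-to-plasma concentration ratio calculated.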

Rattus norvegicus [4] = species: Rattus norvegicus; settings: Sprague-Dawley, Cerebral cortex, at 100 µM
MDCK [5] = assay: Apparent permeability from basolateral to apical side in MDCK cells expressing MDR1; assay type: ADME, cell-based, Canis lupus familiaris; settings: dog
Rattus norvegicus [6] = species: Rattus norvegicus; assay: (§1) Displacement of [3H]-3-hydroxycyclopent-1-enecarboxylic acid from GHB binding site in Sprague-Dawley rat cerebral cortex after 1 hr by scintillation counting analysis; assay type: tissue-based
Procedure, shortened: (§2)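 Rat cerebrocortical membranes incubated with 10 nM [3H]-ligand and competitor over a concentration range. Conditions follow the earlier [3H]NCS-382 protocol. Non-specific binding defined with 1 mM GHB. IC50 taken from inhibition curves. Each experiment run in triplicate, with three additional repeats.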

[7] = as §1; assay type: tissue-based
Procedure, shortened: as §2

[8] = Chemical stability of the compound in Milli-Q water at -30 degC by HPLC analysis; assay type: physicochemical; settings: buffer
Procedure, shortened: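 HPLC purity tracking (area%, 245 nm) of the compound dissolved at 2 mg/mL in MilliQ water (pH 3.5). Stored at −30±2°C and also at room temperature, sampled over time (days to over a year).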

[9] = Displacement of [3H]NCS-382 from GHB binding site in Sprague-Dawley rat brain synaptic membranes after 1 hr by scintillation counting analysis; assay type: cell membranes, Membrane
[10] = Radiochemical stability of the compound in aqueous solution of gentisic acid by HPLC analysis; assay type: physicochemical; settings: buffer
Procedure, shortened: (§3)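 [3H]-labelled compound tested for protection against radiolysis in four formulations, including ethanol and aqueous gentisic acid (50 mM), at 1 mCi/mL. Stability followed by HPLC (area%, 245 nm).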

[11] = Radiochemical stability of the compound in ethanol at 1 mCi/mL by HPLC analysis; assay type: physicochemical
Procedure, shortened: as §3

| SMILES | permeability (MDCK [2]) | Kp at 0.5 h [3] | permeability (MDCK [5]) | inhibition (Rattus norvegicus [6]) | IC50 [7] [nM] | pIC50 [7] | further results |
| --- | --- | --- | --- | --- | --- | --- | --- |
| NCC(CC(=O)O)c1ccc(Cl)cc1 (stereo not given) |  |  |  |  |  |  | inhibition (Rattus norvegicus [1]): inactive |
| O=C(O)/C=C1\CCCc2ccccc2C1O (stereo not given) | impermeable | 0.38 | impermeable |  |  |  | inhibition (Rattus norvegicus [4]): Active |
| O=C(O)C1=CC(O)CC1 (stereo not given) |  |  |  | Dose-dependent effect |  |  |  |
| COc1ccc(-c2ccc(=N)n(CCCC(=O)O)n2)cc1 |  |  |  |  |  |  | inhibition (Rattus norvegicus [4]): Active |
| O=C(O)CCCO [OXYBATE] | impermeable | 0.2 | impermeable | Dose-dependent effect | 1140 | 5.94 |  |
| O=C([O-])C1=CC(O)CC1.[Na+] (stereo not given) |  |  |  |  | 116 | 6.93 |  |
| O=C(O)C1=CC(O)CC1 (racemic) [listing 1 of 2 here] |  |  |  | Dose-dependent effect |  |  |  |
| O=C(O)C1=CC(O)CC1 (racemic) [listing 2 of 2 here] | impermeable | 0.37 | impermeable |  | 73 | 7.14 | Stability [8]: 16 months; Ki [9]: 160 nM |
| [3H]C1(O)C=C(C(=O)O)CC1 (stereo not given) |  |  |  |  |  |  | Stability [10]: Stable; Stability [11]: Stable |
